In ChEMBL document CHEMBL2040797, “Synthesis of benzimidazoles bearing oxadiazole nucleus as anticancer agents” (2012):

Tests used:
Type in all cases: functional
U-251 [1] = experiment: Growth inhibition of human U251 cells at 10 uM after 48 hrs by sulforhodamine B assay; settings: U-251, 48 h, read-out: GI
Procedure, shortened: (§1)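 NCI-60 single-dose screen. Cells grown in RPMI 1640 with 5% FBS and L-glutamine, plated at 5000–40,000 cells/well by doubling time, and preincubated 24 h at 37 °C, 5% CO2. Compound stocks in DMSO, added at one concentration, then incubated 48 h. Adherent cells fixed with cold TCA (10% final), stained with 0.4% SRB, dye solubilized in 10 mM Tris base, A515 read. Reported as percent growth relative to untreated control.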

OVCAR-8 = experiment: Growth inhibition of human OVCAR8 cells at 10 uM after 48 hrs by sulforhodamine B assay; settings: OVCAR-8, 48 h, read-out: GI
Procedure, shortened: (§2)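 NCI one-dose primary screen at 10 (printed mM) across the 60-line panel. Cells in RPMI 1640 with 5% FBS and 2 mM L-glutamine, plated at 5000–40,000 cells/well and incubated 24 h before dosing. Exposure 48 h at 37 °C, 5% CO2. Adherent cells were fixed with cold TCA, suspension cells fixed after settling. SRB stain, absorbance 515 nm. Reported as percent growth of treated cells relative to control.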

ACHN [2] = experiment: Growth inhibition of human ACHN cells at 10 uM after 48 hrs by sulforhodamine B assay; settings: read-out: GI; procedure, shortened: as §2
ACHN [3] = experiment: Cytotoxicity against human ACHN cells after 48 hrs by sulforhodamine B assay
Procedure, shortened: (§3)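 NCI 60-panel screen. Cells were grown in RPMI 1640 with 5% FBS and L-glutamine and plated at 5000–40,000 cells/well according to doubling time. They were preincubated 24 h at 37 °C, 5% CO2, then exposed 48 h to five 10-fold dilutions. Adherent cells were fixed with cold TCA, final 10%; suspension cells were fixed after settling. Cells were stained with 0.4% SRB and read at 515 nm. Tz/C/Ti growth curves gave GI50, TGI and LC50.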

OVCAR-5 = experiment: Growth inhibition of human OVCAR5 cells at 10 uM after 48 hrs by sulforhodamine B assay; settings: OVCAR-5, 48 h, read-out: GI; procedure, shortened: as §2
NCI-H23 [4] = experiment: Growth inhibition of human NCI-H23 cells at 10 uM after 48 hrs by sulforhodamine B assay; settings: NCI-H23, 48 h, read-out: GI; procedure, shortened: as §2
NCI-H23 [5] = experiment: Cytotoxicity against human NCI-H23 cells after 48 hrs by sulforhodamine B assay; settings: NCI-H23, 48 h; procedure, shortened: as §3
PC-3 = experiment: Cytotoxicity against human PC3 cells after 48 hrs by sulforhodamine B assay; settings: PC-3, 48 h; procedure, shortened: as §3
HCT-116 = experiment: Growth inhibition of human HCT116 cells at 10 uM after 48 hrs by sulforhodamine B assay; settings: HCT-116, 48 h, read-out: GI; procedure, shortened: as §2
RXF 393 [6] = experiment: Cytotoxicity against human RXF393 cells after 48 hrs by sulforhodamine B assay; settings: RXF 393, 48 h; procedure, shortened: as §3
MCF7 [7] = experiment: Growth inhibition of human MCF7 cells at 10 uM after 48 hrs by sulforhodamine B assay; settings: MCF7, 48 h, read-out: GI; procedure, shortened: as §2
COLO 205 = experiment: Growth inhibition of human COLO205 cells at 10 uM after 48 hrs by sulforhodamine B assay; settings: COLO 205, 48 h, read-out: GI; procedure, shortened: as §2
IGROV-1 = experiment: Cytotoxicity against human IGROV1 cells after 48 hrs by sulforhodamine B assay; settings: IGROV-1, 48 h; procedure, shortened: as §3
SK-MEL-5 [8] = experiment: Cytotoxicity against human SK-MEL-5 cells after 48 hrs by sulforhodamine B assay; settings: SK-MEL-5, 48 h; procedure, shortened: as §3
MCF7 [9] = experiment: Cytotoxicity against human MCF7 cells after 48 hrs by sulforhodamine B assay; settings: MCF7, 48 h; procedure, shortened: as §3
DU-145 = experiment: Cytotoxicity against human DU145 cells after 48 hrs by sulforhodamine B assay; settings: DU-145, 48 h; procedure, shortened: as §3
NCI/ADR-RES = experiment: Growth inhibition of human NCI/ADR-RES cells at 10 uM after 48 hrs by sulforhodamine B assay; settings: read-out: GI; procedure, shortened: as §2
A498 = experiment: Growth inhibition of human A498 cells at 10 uM after 48 hrs by sulforhodamine B assay; settings: A498, 48 h, read-out: GI; procedure, shortened: as §2
NCI-H322M = experiment: Growth inhibition of human NCI-H322M cells at 10 uM after 48 hrs by sulforhodamine B assay; settings: read-out: GI; procedure, shortened: as §2
RXF 393 [10] = experiment: Growth inhibition of human RXF393 cells at 10 uM after 48 hrs by sulforhodamine B assay; settings: RXF 393, 48 h, read-out: GI; procedure, shortened: as §2
SF-295 = experiment: Cytotoxicity against human SF295 cells after 48 hrs by sulforhodamine B assay; settings: SF-295, 48 h; procedure, shortened: as §3
T47D = experiment: Growth inhibition of human T47D cells at 10 uM after 48 hrs by sulforhodamine B assay; settings: read-out: GI; procedure, shortened: as §1
CAKI-1 = experiment: Growth inhibition of human Caki1 cells at 10 uM after 48 hrs by sulforhodamine B assay; settings: CAKI-1, 48 h, read-out: GI; procedure, shortened: as §2
HCC 2998 = experiment: Growth inhibition of human HCC2998 cells at 10 uM after 48 hrs by sulforhodamine B assay; settings: HCC 2998, 48 h, read-out: GI; procedure, shortened: as §2
U-251 [11] = experiment: Cytotoxicity against human U251 cells after 48 hrs by sulforhodamine B assay; settings: U-251, 48 h
Procedure, shortened: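 NCI 60 panel five-dose screen. Cells in RPMI 1640 with 5% FBS and 2 mM L-glutamine, plated at 5000–40,000 cells/well and preincubated 24 h. Compounds were tested at five 10-fold concentrations (0.01–100) for 48 h at 37 °C, 5% CO2. Cells were fixed with TCA and stained with SRB, absorbance 515 nm. GI50, TGI and LC50 were taken from % growth curves against time-zero and control.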

MDA-MB-435 = experiment: Cytotoxicity against human MDA-MB-435 cells after 48 hrs by sulforhodamine B assay; settings: MDA-MB-435, 48 h; procedure, shortened: as §3
SK-MEL-5 [12] = experiment: Growth inhibition of human SK-MEL-5 cells at 10 uM after 48 hrs by sulforhodamine B assay; settings: SK-MEL-5, 48 h, read-out: GI; procedure, shortened: as §1
M14 = experiment: Growth inhibition of human M14 cells at 10 uM after 48 hrs by sulforhodamine B assay; settings: M14, 48 h, read-out: GI; procedure, shortened: as §2
[13] = read-out: LC50 (the source's name)

## O=C(CCc1nnc(-c2ccc(Cl)cc2Cl)o1)c1nc2ccccc2[nH]1
U-251 [1]
  inhibition of growth at 10 µM: 47.5%
OVCAR-8
  inhibition of growth at 10 µM: 42.8%
ACHN [2]
  inhibition of growth at 10 µM: 18.7%
ACHN [3]
  GI50: 11.9 µM
  TGI: 100 µM
ACHN [3]; [13]
  CC50: 100 µM
OVCAR-5
  inhibition of growth at 10 µM: 18.9%
NCI-H23 [4]
  inhibition of growth at 10 µM: 38.1%
NCI-H23 [5]
  GI50: 3.23 µM
  TGI: 63.2 µM
NCI-H23 [5]; [13]
  CC50: 100 µM
PC-3
  GI50: 3.71 µM
  TGI: 100 µM
PC-3; [13]
  CC50: 100 µM
HCT-116
  inhibition of growth at 10 µM: 77.9%
RXF 393 [6]
  GI50: 4.3 µM
  TGI: 49.7 µM
RXF 393 [6]; [13]
  CC50: 100 µM
MCF7 [7]
  inhibition of growth at 10 µM: 55.3%
COLO 205
  inhibition of growth at 10 µM: 37.4%
IGROV-1
  GI50: 5.26 µM
  TGI: 39.1 µM
IGROV-1; [13]
  CC50: 100 µM
SK-MEL-5 [8]
  GI50: 2.88 µM
  TGI: 14.9 µM
SK-MEL-5 [8]; [13]
  CC50: 64.6 µM
MCF7 [9]
  GI50: 4.57 µM
  TGI: 100 µM
MCF7 [9]; [13]
  CC50: 100 µM
DU-145
  GI50: 17.8 µM
  TGI: 100 µM
DU-145; [13]
  CC50: 100 µM
NCI/ADR-RES
  inhibition of growth at 10 µM: 36.7%
A498
  inhibition of growth at 10 µM: 41.6%
NCI-H322M
  inhibition of growth at 10 µM: 24%
RXF 393 [10]
  inhibition of growth at 10 µM: 18.4%
SF-295
  GI50: 5.98 µM
  TGI: 42.9 µM
SF-295; [13]
  CC50: 100 µM
T47D
  inhibition of growth at 10 µM: 48%
CAKI-1
  inhibition of growth at 10 µM: 40.2%
HCC 2998
  inhibition of growth at 10 µM: 34.1%
U-251 [11]
  GI50: 10.9 µM
  TGI: 77.6 µM
U-251 [11]; [13]
  CC50: 100 µM
MDA-MB-435
  GI50: 2 µM
  TGI: 4.77 µM
MDA-MB-435; [13]
  CC50: 100 µM
SK-MEL-5 [12]
  inhibition of growth at 10 µM: 33%
M14
  inhibition of growth at 10 µM: 44.2%
